Experimental data gathered from unrelated publications.
Compare with care: the assays were run in different laboratories.
Medium: plasma

SMILES | test system | conditions | Cmax
COc1ccc2c(c1)CN(C(=O)CCN1CCC(Cc3ccccc3)CC1)CC[S@@+]2[O-] | male human | intravenous, 0.01 mg/kg, healthy volunteers | 21.9 ng/mL
O=C(COc1ccc(Cl)cc1)NC12CC(c3nnc([C@H]4C[C@@H](OC(F)(F)F)C4)o3)(C1)C2 | human | oral, 145 mg, multiple doses, once daily, steady state, healthy volunteers | 9280 nM
Cc1cc(-c2nccc3c2ccn3CC(=O)Nc2ccc(-c3cnccn3)cn2)ccn1 | human | oral, 20 mg, single dose | 188 nM
C=CC(=O)NC1CCN(c2ncc3ncnc(Nc4ccc(Oc5ccc6c(c5)ncn6C)c(C)c4)c3n2)CC1 | male human | intravenous, 100 µg, single dose, healthy volunteers | 0.583 nM
OC[C@H]1O[C@@H](c2cc(Cc3ccc(C4CC4)cc3)c(Cl)c3c2CCO3)[C@H](O)[C@@H](O)[C@@H]1O | human | oral, 0.3 mg, single dose, fed | 3.74 ng/mL
CC(=O)N(C)[C@H]1CCN(C(=O)c2cnc3c(c2)C[C@](C)(c2ccc(F)cc2)N3)C1 | male human | oral, 15 mg, multiple doses, once daily, steady state | 333 nM
COc1ccc(-c2c(Nc3ccccn3)[nH]c3c(C4=CCCCC4)c(-c4ccccc4)nn3c2=O)cc1 | human | oral, 200 mg once daily, multiple doses, patients | 5720 ng/mL
CC(C)n1c(C2CCNCC2)nc2c([N+](=O)[O-])c(Br)c(Br)cc21 | human | oral, 50 mg, patients | 33.6 ng/mL
